The values below come from ChEMBL document CHEMBL1221317, “S-benzylisothiourea derivatives as small-molecule inhibitors of indoleamine-2,3-dioxygenase” (Bioorg Med Chem Lett, 2010).

Molecules are shown by their SMILES. Active and inactive are the calls of the source. The calls are words filed in the database; no cut-off is given here.

For experiment [1], the target named is T1, Indoleamine 2,3-dioxygenase 1 (Homo sapiens, UniProt P14902). The experiment in a line: Inhibition of indoleamine-2,3-dioxygenase. The gist of the method: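 Recombinant IDO, in 50 mM potassium phosphate buffer (pH 6.5) with 20 mM neutralized ascorbic acid, catalase, methylene blue and L-Trp. Incubated at 37 °C for 60 min, then stopped with 30% (w/v) trichloroacetic acid and heated at 50 °C for 15 min. After centrifugation, the supernatant was mixed with 2% (w/v) p-dimethylaminobenzaldehyde in acetic acid to detect kynurenine colorimetrically.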
Target sequence in this assay (P14902 whole entry): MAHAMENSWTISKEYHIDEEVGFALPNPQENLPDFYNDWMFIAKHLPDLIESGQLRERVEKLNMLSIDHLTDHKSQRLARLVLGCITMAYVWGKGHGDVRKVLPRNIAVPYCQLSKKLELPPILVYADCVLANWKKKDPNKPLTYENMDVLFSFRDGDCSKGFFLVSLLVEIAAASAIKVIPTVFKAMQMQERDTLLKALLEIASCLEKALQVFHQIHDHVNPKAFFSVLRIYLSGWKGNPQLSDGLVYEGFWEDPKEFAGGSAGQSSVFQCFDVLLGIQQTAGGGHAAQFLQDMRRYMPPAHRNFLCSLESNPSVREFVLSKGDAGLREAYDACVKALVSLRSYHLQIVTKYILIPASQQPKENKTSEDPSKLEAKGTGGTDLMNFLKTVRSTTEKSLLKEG

Experiment [2] has as its target T1, Indoleamine 2,3-dioxygenase 1. Briefly: Inhibition of indoleamine-2,3-dioxygenase in human A431 cells assessed as inhibition of IFN-gamma-stimulated kynurenine production. The class given is cell-based, A-431. Summed up: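 A431 cells (2.0 × 10⁵ cells/mL) were seeded and grown overnight. Serial DMSO dilutions of compound were added and incubated for 24 h more. Then 7% (v/v) aqueous trichloroacetic acid and 2% (w/v) p-dimethylaminobenzaldehyde in acetic acid (2:5) were added, and the kynurenine-derived yellow colour was read at 460 nm.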
Target sequence in this assay (P14902 whole entry): as above

Another experiment deals with A-431. The experiment in a line: Inhibition of indoleamine-2,3-dioxygenase expression in human A431 cells at 10 uM. Format: functional, cell-based. Summed up: (§1)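 A431 cells were precultured for 24 h, given fresh medium, and treated with compound with or without IFN-γ (5 ng/ml). Culture media and cell extracts were then collected. IDO and α-tubulin in the lysates were detected by western blot, and kynurenine concentration was measured in the culture medium.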

Experiment [3] has as its target T1, Indoleamine 2,3-dioxygenase 1. Briefly: Inhibition of indoleamine-2,3-dioxygenase in human A431 cells assessed as inhibition of IFN-gamma-stimulated kynurenine production at 10 uM. Format: cell-based. Particulars: A-431. Summed up:
as §1
Target sequence in this assay (P14902 whole entry, looked up): as the sequence (P14902 whole entry) above

On to `SCc1ccc(Cl)cc1`, for which the IC50 (in general, the concentration needed to halve the response being measured) in experiment [1] was found to be 3.2 µM; in experiment [2], 1.1 µM.

As to `COc1ccc(CS)cc1`, the IC50 was found to be 1.4 µM in experiment [1] and 9.4 µM in experiment [2].

For the compound `CCc1ccc(CSC(=N)N)cc1`, the IC50 in experiment [1] worked out at 16 µM; in experiment [2], 2.5 µM.

For `CS(=O)(=O)c1ccc(CSC(=N)N)cc1`, the IC50 is > 100 µM in experiment [1] and > 10 µM in experiment [2].

With `N=C(N)SCc1ccccc1`, the figures for the IC50 in experiment [1] and in experiment [2] were 61 µM and > 10 µM, respectively.

For `O=S(=O)(O)c1ccc(Cl)cc1`, the IC50 was > 100 µM in experiment [1] and > 20 µM in experiment [2].

`SCc1ccc(Cl)c(Cl)c1`: the results for the IC50 in experiment [1] and in experiment [2] were 0.1 µM and 1.1 µM, respectively.

Consider `N=C(N)SCCc1ccccc1Cl`, for which the IC50 in experiment [1] is > 100 µM; in experiment [2] it was > 20 µM.

`N=C(N)SCc1cccc(Cl)c1`: the IC50 is 4.6 µM in experiment [1] and 1.4 µM in experiment [2].

Regarding `SCc1ccc(Cl)cc1Cl`, the IC50 in experiment [1] was 3.5 µM; in experiment [2], 4.6 µM.

`N=C(N)SCc1ccc(C(F)(F)F)cc1`: the results for the IC50 in experiment [1] and in experiment [2] were 2.6 µM and 1.2 µM, respectively.

In the case of `N=C(N)SCc1ccc(C(=O)O)cc1`, the IC50 is > 100 µM in experiment [1] and > 20 µM in experiment [2].

`N=C(N)SCCc1ccc(Cl)cc1`: the IC50 in experiment [1] is 57 µM; in experiment [2], > 20 µM.

For `NCc1ccc(Cl)cc1`, the IC50 in experiment [1] was > 100 µM; in experiment [2] it was > 20 µM.

With `Fc1ccc(CS)cc1`, the IC50 in experiment [1] was determined as 1.8 µM; in experiment [2] it was 1.9 µM.

Turning to `OCc1ccc(Cl)cc1`, the IC50 is > 100 µM in experiment [1] and > 20 µM in experiment [2].

For the compound `N=C(N)SCCc1cccc(Cl)c1`, the IC50 was > 100 µM in experiment [1] and > 20 µM in experiment [2].

Consider `C/N=C(\NC)SCc1ccc(Cl)cc1`, for which the IC50 was 21 µM in experiment [1] and > 20 µM in experiment [2].

As for `SCc1ccccc1Cl`, the IC50 amounted to 1.2 µM in experiment [1] and 15 µM in experiment [2].

In the case of `N#Cc1ccc(CSC(=N)N)cc1`, the IC50 in experiment [1] worked out at 19 µM; in experiment [2], 2.6 µM.

As for `O=S(O)c1ccc(Cl)cc1`, the IC50 in experiment [1] was > 100 µM; in experiment [2], > 20 µM.

`CSC(=N)Nc1ccc(Cl)cc1`: the IC50 is > 100 µM in experiment [1] and > 20 µM in experiment [2].

Regarding `SCc1ccccc1` [BENZENEMETHANETHIOL], the IC50 is 1.7 µM in experiment [1] and 13 µM in experiment [2].

For the compound `Sc1ccc(Cl)cc1`, the IC50 in experiment [1] is 1.9 µM; in experiment [2] it was > 20 µM.

Regarding `Cc1ccc(CSC(=N)N)cc1`, the IC50 is 30 µM in experiment [1] and 6.8 µM in experiment [2].

`N=C(N)SCc1ccc(C(=O)c2ccccc2)cc1`: the IC50 in experiment [1] was > 100 µM; in experiment [2], > 20 µM.

Consider `NC(=S)Nc1ccc(Cl)cc1`, for which the figures for the IC50 in experiment [1] and in experiment [2] were > 100 µM and > 20 µM, respectively.

Consider `Cc1ccc(CS)cc1`, for which the figures for the IC50 in experiment [1] and in experiment [2] were 1.3 µM and 6.5 µM, respectively.

Regarding `NCCc1ccc(Cl)cc1`, the 50% inhibitory concentration (IC50) in experiment [1] was > 100 µM; in experiment [2], > 20 µM.

Take `N=C(N)SCc1ccc(Cl)c(Cl)c1`: the IC50 in experiment [1] amounted to 17 µM; in experiment [2], 7.3 µM.

For `CC(C)c1ccc(CSC(=N)N)cc1`, the figures for the IC50 in experiment [1] and in experiment [2] were > 100 µM and > 20 µM, respectively.

`N=C(N)SCc1ccccc1Cl`: the IC50 amounted to 10 µM in experiment [1] and 4.8 µM in experiment [2].

Take `N=C(N)SCc1ccc(Br)cc1`: the IC50 is 1.3 µM in experiment [1] and 0.8 µM in experiment [2].

As for `N=C(N)SCc1ccc(F)cc1`, the results for the IC50 in experiment [1] and in experiment [2] were 13 µM and 2 µM, respectively.

Regarding `CSC(=N)NCCc1ccc(Cl)cc1`, the IC50 in experiment [1] was > 100 µM; in experiment [2], > 20 µM.

Take `NC(=O)NCc1ccc(Cl)cc1`: the values for the IC50 in experiment [1] and in experiment [2] were > 100 µM and > 20 µM, respectively.

Take `NC(=S)NCCc1ccc(Cl)cc1`: the IC50 is 100 µM in experiment [1] and > 20 µM in experiment [2].

`COc1ccc(CSC(=N)N)cc1`: the IC50 in experiment [1] amounted to 52 µM; in experiment [2], 10 µM.

As for `CC(C)(C)c1ccc(CSC(=N)N)cc1`, the IC50 in experiment [1] was > 100 µM; in experiment [2], > 20 µM.

Turning to `N=C(N)SCc1ccc([N+](=O)[O-])cc1`, the IC50 is 11 µM in experiment [1] and 2.2 µM in experiment [2].

For the compound `N=C(N)SCc1ccc(Cl)cc1`, the figures for the IC50 in experiment [1] and in experiment [2] were 2.2 µM and 0.6 µM, respectively. Besides, in the experiment with A-431, the inhibition result is “inactive”. In addition, the inhibition entry in experiment [3] was “Active”.

For the compound `N=C(N)SCc1ccc(Cl)cc1Cl`, the IC50 in experiment [1] amounted to 0.4 µM; in experiment [2] it was 1.1 µM.
